Source: ChEMBL document CHEMBL1126571, “Isocyanines and pseudoisocyanines as a novel class of potent noradrenaline transport inhibitors: synthesis, detection, and biological activity” (J Med Chem, 1993)

Tests used:
CAKI-1 = assay: Tested for the inhibition of extraneuronal [3H]norepinephrine uptake in Caki-1 cells; assay type: functional, cell-based; details: Homo sapiens, CAKI-1, 15 min
Summary of the method: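 Human renal carcinoma Caki-1 monolayers expressing extraneuronal noradrenaline transport. Preincubated 20 min at 37 °C in HEPES buffer pH 7.4 with U-0521 and pargyline (10 μmol/L each) and ascorbate 1 mmol/L, then incubated 15 min at 37 °C with 100 nmol/L [3H]noradrenaline. Inhibitor present throughout. Cells rinsed ice-cold, read by scintillation. Specific uptake is the fraction sensitive to 100 μmol/L O-methylisoprenaline. IC50 from Hill fit, geometric mean with 95% confidence limits.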

[1] = Partition coefficient (logP); assay type: physicochemical; details: octanol/water
Summary of the method: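 Shake-flask octanol/water partition: compound diluted from ethanolic stock to 20 μmol/L in octanol-saturated sodium phosphate buffer (10 mmol/L, pH 7.4). Absorbance read before and after shaking 2 h at 21 °C with buffer-saturated 1-octanol (buffer:octanol volume ratio f), phases split by centrifugation. P = (Ao − Ax)/Ax × f. Read at 520 nm (pseudoisocyanines) or 565 nm (isocyanines); SEM, n = 4.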

PC-12 = assay: Tested for the inhibition of neuronal type of noradrenaline uptake in clonal PC12 cells; assay type: functional, cell-based; details: Rattus norvegicus

For `CN1C=C/C(=C/c2ccc3ccccc3[n+]2C)c2ccccc21`, the IC50 (CAKI-1) was 100 nM and the logP [1] was 0.81.
`CC[n+]1c(Cc2ccc3ccccc3[n+]2CC)ccc2ccccc21` showed an IC50 (CAKI-1) of 12 nM, a logP [1] of 0.65 and an IC50 (PC-12) of 3000 nM.
With `C[n+]1c(Cc2ccc3ccccc3[n+]2C)ccc2ccccc21` the IC50 (CAKI-1) was 94 nM and the logP [1] was 0.34.
`CCN1/C(=C\c2cc[n+](CC)c3ccccc23)C=Cc2ccccc21` gave an IC50 (CAKI-1) of 29 nM and a logP [1] of 0.86.
For `CC[n+]1c(Cc2ccc3ccccc3[n+]2C(C)C)ccc2ccccc21`, the IC50 (CAKI-1) was 13 nM and the logP [1] was 0.84.
Work on `CC(C)[n+]1ccc(/C=C2/C=Cc3ccccc3N2C)c2ccccc21` yielded an IC50 (CAKI-1) of 51 nM and a logP [1] of 0.92.
With `CC(C)N1/C(=C\c2cc[n+](C(C)C)c3ccccc23)C=Cc2ccccc21` [DISPROCYNIUM24] the IC50 (CAKI-1) was 14 nM and the logP [1] was 1.16.
